Results from PMC6039208 (Clinical and Translational Science, 2018).

Tests used:
[1] = target: CYP3A4 (Homo sapiens, UniProt P08684); format: in vivo; details: patients with AML
[2] = test system: FLT3‐ITD; details: cited from earlier work
[3] = Population PK model of sorafenib and its N‐oxide metabolite in patients with AML; format: in vivo, human
[4] = target: T1, FLT3‐ITD (Homo sapiens, UniProt P36888); experiment: Exposure‐response; format: cell-based; details: doses given in this study (400 or 600 mg b.i.d.)
T1 sequence (P36888 27-993): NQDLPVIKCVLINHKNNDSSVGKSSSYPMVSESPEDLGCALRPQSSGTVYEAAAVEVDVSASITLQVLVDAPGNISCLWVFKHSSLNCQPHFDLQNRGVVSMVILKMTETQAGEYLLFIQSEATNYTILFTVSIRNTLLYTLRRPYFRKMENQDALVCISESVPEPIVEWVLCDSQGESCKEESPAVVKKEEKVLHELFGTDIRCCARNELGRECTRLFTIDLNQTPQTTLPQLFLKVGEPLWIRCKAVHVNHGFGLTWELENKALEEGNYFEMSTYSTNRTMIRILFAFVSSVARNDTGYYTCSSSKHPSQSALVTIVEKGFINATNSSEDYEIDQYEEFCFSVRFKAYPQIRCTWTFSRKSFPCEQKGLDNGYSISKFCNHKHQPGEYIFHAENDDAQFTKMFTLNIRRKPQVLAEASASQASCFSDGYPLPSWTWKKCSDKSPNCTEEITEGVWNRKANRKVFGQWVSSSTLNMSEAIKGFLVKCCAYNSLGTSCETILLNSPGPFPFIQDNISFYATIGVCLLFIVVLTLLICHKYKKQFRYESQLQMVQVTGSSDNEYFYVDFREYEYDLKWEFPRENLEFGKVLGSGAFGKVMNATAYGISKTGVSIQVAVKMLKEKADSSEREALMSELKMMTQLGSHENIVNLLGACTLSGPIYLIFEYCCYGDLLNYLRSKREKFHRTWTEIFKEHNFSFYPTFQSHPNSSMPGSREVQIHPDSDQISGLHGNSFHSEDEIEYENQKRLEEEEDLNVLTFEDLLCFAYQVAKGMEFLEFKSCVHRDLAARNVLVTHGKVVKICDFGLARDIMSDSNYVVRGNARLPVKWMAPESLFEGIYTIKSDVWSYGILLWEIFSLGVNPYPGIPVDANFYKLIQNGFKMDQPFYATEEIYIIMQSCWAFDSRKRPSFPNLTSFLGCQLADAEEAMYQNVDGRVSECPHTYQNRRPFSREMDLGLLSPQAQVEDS

[5] = test system: ERK; experiment: Exposure‐response; format: cell-based, human; details: for Imax,ERK, maximum inhibitory effect on ERK activity: as fraction
How it was run: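 Ex vivo ERK activity in FLT3‑ITD TF‑1 cells was read by Western blot as percent of each patient's baseline (100%). An inhibitory Emax model versus metabolite‑adjusted concentration was fitted sequentially to the PK model by FOCE‑I, with Imax estimated.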

[6] = cited from earlier work
[7] = cited from earlier work; remark: listed apart in the source
[8] = FOCE‐I estimate, typical value at 80 kg

Sequence of CYP3A4 (P08684 whole entry): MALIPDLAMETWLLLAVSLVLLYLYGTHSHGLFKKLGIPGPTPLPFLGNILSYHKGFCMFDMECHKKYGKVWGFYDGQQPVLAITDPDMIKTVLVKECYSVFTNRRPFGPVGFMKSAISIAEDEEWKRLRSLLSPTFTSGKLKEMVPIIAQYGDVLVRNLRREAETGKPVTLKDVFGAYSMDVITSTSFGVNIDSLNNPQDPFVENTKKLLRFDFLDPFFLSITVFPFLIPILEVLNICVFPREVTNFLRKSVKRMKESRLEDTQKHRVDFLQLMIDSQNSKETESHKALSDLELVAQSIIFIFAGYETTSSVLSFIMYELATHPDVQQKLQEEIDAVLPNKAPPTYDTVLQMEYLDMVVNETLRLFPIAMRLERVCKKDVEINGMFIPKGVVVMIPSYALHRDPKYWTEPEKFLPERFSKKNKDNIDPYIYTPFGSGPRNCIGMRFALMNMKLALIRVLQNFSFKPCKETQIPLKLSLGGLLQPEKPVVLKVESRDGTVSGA

## C[C@@H](c1ncncc1F)[C@](O)(Cn1cncn1)c1ccc(F)cc1F [voriconazole]
[1]
  change in sorafenib exposure in the presence of the inhibitor: no change

## CNC(=O)c1cc(Oc2ccc(NC(=O)Nc3ccc(Cl)c(C(F)(F)F)c3)cc2)cc[n+]1[O-] [sorafenib N‐oxide]
[2]; in vitro study, N‐oxide vs sorafenib
  fold more potent than the parent drug, FLT3‐ITD potency: 14.59 fold
[3]; [8]
  CLm, clearance of the N‐oxide metabolite: 116 L/h
  V7, apparent volume of distribution (compartment A7) of the N‐oxide metabolite: 89.80 L
[3]; median of 1,000 bootstraps
  CLm, clearance of the N‐oxide metabolite: 123 L/h
  V7, apparent volume of distribution (compartment A7) of the N‐oxide metabolite: 94.50 L

## CNC(=O)c1cc(Oc2ccc(NC(=O)Nc3ccc(Cl)c(C(F)(F)F)c3)cc2)ccn1 [sorafenib]
[4]
  extent of FLT3‐ITD activity inhibition: fully inhibited
[5]; FOCE‐I estimate
  Imax,ERK, maximum inhibitory effect on ERK activity: 0.84
[5]; doses given in this study (400 or 600 mg b.i.d.)
  extent of ERK activity inhibition: could not be completely inhibited
[5]; median of 1,000 bootstraps
  Imax,ERK, maximum inhibitory effect on ERK activity: 0.82
[6]; 400 mg b.i.d. regimen, 2/9 patients, original clinical trial ref 9
  dose‐limiting toxicity rate: ~20%
[6]; continuous 400 mg b.i.d.
  proportion of patients with AML able to adhere to dosing: 18%
[2]
  in vitro FLT3‐ITD inhibitory activity compared with midostaurin: fourfold higher
[3]; FOCE‐I estimate
  K64, release rate constant from gallbladder back to the gastrointestinal track: 0.173 h⁻¹
  TENT, time controller of enterohepatic recirculation (time after dose): 5.48 h
  fENT, fraction of sorafenib that goes through enterohepatic circulation: 50.20%
[3]; FOCE‐I estimate, patients with AML, oral
  Ka, absorption rate constant: 3.75 h⁻¹
[3]; human, plasma, oral, CL, total clearance, median of 1,000 bootstraps
  clearance: 237 mL/min
[3]; human, plasma, oral, fu, %fraction of unbound sorafenib, FOCE‐I estimate
  fraction unbound: 0.0181
[3]; median of 1,000 bootstraps
  K64, release rate constant from gallbladder back to the gastrointestinal track: 0.17 h⁻¹
  Ka, absorption rate constant: 3.78 h⁻¹
  TENT, time controller of enterohepatic recirculation (time after dose): 5.47 h
  fENT, fraction of sorafenib that goes through enterohepatic circulation: 50.20%
[3]; within the observed concentration range
  concentration dependence of plasma protein binding: concentration independent
[7]
  dose above which saturable absorption occurs: over 400 mg
  time to steady‐state: ≤ 7 days
